Results from ChEMBL document CHEMBL3856290, “Discovery of TAK-272: A Novel, Potent, and Orally Active Renin Inhibitor” (ACS Med Chem Lett, 2016).
Where a name gives a salt, the structure may show the parent alone. Calls of active or inactive are those of the source. No cut-off for these calls is given here.

Columns and labels:
[1] = target: T1, Renin (Homo sapiens, UniProt P00797); experiment: Inhibition of recombinant human preprorenin expressed in human 293F cells using angiotensinogen as substrate preincubated for 10 mins followed by substrate addition measured after 30 mins by ELISA
T1 sequence (P00797 whole entry): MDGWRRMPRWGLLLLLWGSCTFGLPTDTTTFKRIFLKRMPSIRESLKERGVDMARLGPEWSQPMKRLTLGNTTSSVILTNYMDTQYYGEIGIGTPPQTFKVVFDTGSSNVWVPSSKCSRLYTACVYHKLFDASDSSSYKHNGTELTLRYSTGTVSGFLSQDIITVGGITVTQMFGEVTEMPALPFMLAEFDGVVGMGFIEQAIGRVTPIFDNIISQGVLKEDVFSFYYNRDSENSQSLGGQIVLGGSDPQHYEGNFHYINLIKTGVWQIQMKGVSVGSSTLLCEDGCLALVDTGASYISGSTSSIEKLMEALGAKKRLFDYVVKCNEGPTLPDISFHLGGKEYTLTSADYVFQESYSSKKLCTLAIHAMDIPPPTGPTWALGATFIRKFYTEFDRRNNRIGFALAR

[2] = target: T1, Renin; experiment: Inhibition of renin in human plasma by radioimmunoassay; format: cell-free
[3] = system: Rattus norvegicus; experiment: Antihypertensive activity in human angiotensinogen and renin double transgenic rat model assessed as reduction in systolic blood pressure at 10 mg/kg, po after 24 hrs by tail-cuff method; format: functional, organism-based
Procedure, shortened: (§1)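 Male hAOPEN-hREN double transgenic rats, 5 weeks old. Drugs were dissolved in 0.5% methylcellulose and given orally; vehicle-dosed rats served as controls. Systolic pressure was read by tail-cuff before dosing and at 5 and 24 h after dosing.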

[4] = Inhibition of pepsin (unknown origin); design: species or system Homo sapiens
[5] = system: Rattus norvegicus; experiment: Antihypertensive activity in po dosed human angiotensinogen and renin double transgenic rat model assessed as reduction in systolic blood pressure after 5 to 24 hrs by tail-cuff method; format: functional, organism-based; procedure, shortened: as §1
[6] = system: Rattus norvegicus; experiment: Antihypertensive activity in human angiotensinogen and renin double transgenic rat model assessed as reduction in systolic blood pressure at 10 mg/kg, po after 5 hrs by tail-cuff method; format: functional, organism-based; procedure, shortened: as §1
[7] = target: Cathepsin D (Homo sapiens, UniProt P07339); experiment: Inhibition of cathepsin D (unknown origin)
[8] = system: Rattus norvegicus; experiment: Antihypertensive activity in human angiotensinogen and renin double transgenic rat model assessed as reduction in systolic blood pressure at 3 mg/kg, po after 5 hrs by tail-cuff method; format: functional, organism-based; procedure, shortened: as §1
[9] = Oral bioavailability in non-fasted rat at 1 mg/kg administered through cassette dosing by LC/MS/MS analysis; format: ADME, organism-based; details: in vivo
Procedure, shortened: (§2)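 Cassette dosing to non-fasted rats, either 0.1 mg/kg iv or 1 mg/kg po. Blood was sampled after dosing and spun to plasma. Plasma was deproteinized and centrifuged, and compound levels in the supernatant were measured by LC/MS/MS.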

[10] = Plasma clearance in non-fasted rat at 0.1 mg/kg, iv or 1 mg/kg, po administered through cassette dosing by LC/MS/MS analysis; format: ADME, organism-based; details: in vivo; procedure, shortened: as §2
[11] = system: Rattus norvegicus; experiment: Antihypertensive activity in human angiotensinogen and renin double transgenic rat model assessed as reduction in systolic blood pressure at 75 mg/kg, po after 24 hrs by tail-cuff method; format: functional, organism-based; procedure, shortened: as §1
[12] = system: Rattus norvegicus; experiment: Antihypertensive activity in human angiotensinogen and renin double transgenic rat model assessed as reduction in systolic blood pressure at 75 mg/kg, po after 5 hrs by tail-cuff method; format: functional, organism-based; procedure, shortened: as §1
[13] = AUC in non-fasted rat at 1 mg/kg, po administered through cassette dosing by LC/MS/MS analysis; format: ADME, organism-based; details: in vivo; procedure, shortened: as §2

Cathepsin D, sequence (P07339 65-162 limits assumed): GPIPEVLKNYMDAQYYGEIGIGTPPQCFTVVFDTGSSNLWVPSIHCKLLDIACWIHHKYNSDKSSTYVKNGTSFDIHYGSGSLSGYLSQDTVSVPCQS
Cathepsin D, sequence (P07339 169-412 limits assumed): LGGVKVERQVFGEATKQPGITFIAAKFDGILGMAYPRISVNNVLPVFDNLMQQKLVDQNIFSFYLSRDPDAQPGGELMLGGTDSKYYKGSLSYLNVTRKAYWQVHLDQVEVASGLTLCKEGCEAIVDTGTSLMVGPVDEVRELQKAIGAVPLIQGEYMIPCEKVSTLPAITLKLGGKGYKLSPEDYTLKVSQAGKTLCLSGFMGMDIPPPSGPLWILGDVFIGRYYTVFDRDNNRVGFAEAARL

SMILES	IC50 [1]	IC50 [2]	also measured
CC(C)CN(C(=O)c1cnc(C(C)(C)C)nc1NCc1ccco1)[C@H]1CCCNC1	0.58 nM	4.6 nM	–
COCCCCn1c(C(=O)N(CC(C)C)[C@@H]2CNC[C@H](C(=O)N3CCOCC3)C2)nc2ccccc21 [IMARIKIREN HYDROCHLORIDE]	–	–	Activity [3]: Active; IC50 [4]: > 10000 nM; Activity [5]: Dose-dependent effect; Activity [6]: Active; IC50 [7]: > 10000 nM; Activity [8]: Active
COCCCNc1nc(C(C)(C)C)ncc1C(=O)N(CC(C)C)[C@@H]1CNC[C@H](C(=O)N2CCOCC2)C1	–	–	F [9]: < 1%; CL [10]: 5.539 L/h/kg
COCCCOc1cc(C[C@@H](C[C@H](N)[C@@H](O)C[C@H](C(=O)NCC(C)(C)C(N)=O)C(C)C)C(C)C)ccc1OC	–	–	Activity [11]: Active; Activity [12]: Active
CCCCCCc1nc(C(C)(C)C)ncc1C(=O)N(CC(C)C)[C@@H]1CNC[C@H](C(=O)N2CCOCC2)C1	–	–	F [9]: 5%; AUC [13]: 0.0209 µg·h/mL; CL [10]: 2.407 L/h/kg
COC(=O)[C@H]1CNC[C@@H](N(CC(C)C)C(=O)c2cnc(C(C)(C)C)nc2NCc2ccco2)C1 (racemic)	0.44 nM	1.4 nM	–
COC(=O)[C@@H]1CNC[C@H](N(CC(C)C)C(=O)c2cnc(C(C)(C)C)nc2NCc2ccco2)C1	1.2 nM	> 10 nM	–
COC(=O)[C@@H]1CNC[C@@H](N(CC(C)C)C(=O)c2cnc(C(C)(C)C)nc2NCc2ccco2)C1 (relative stereo)	3.3 nM	10 nM	–
COC(=O)[C@H]1CNC[C@@H](N(CC(C)C)C(=O)c2cnc(C(C)(C)C)nc2NCc2ccco2)C1	0.039 nM	0.35 nM	–

More lines, main results first:

IC50 [1]	IC50 [2]	SMILES	also measured
2.6 nM	5.2 nM	COCCCNc1nc(C(C)(C)C)ncc1C(=O)N(CC(C)C)[C@@H]1CNC[C@H](C(=O)OC)C1	–
1.4 nM	4.5 nM	COCCCNc1nc(C(C)(C)C)ncc1C(=O)N(CC(C)C)[C@@H]1CNC[C@H](C(N)=O)C1	–
